In ChEMBL document CHEMBL4513216, “Probing the Open Global Health Chemical Diversity Library for Multistage-Active Starting Points for Next-Generation Antimalarials” (ACS Infect Dis, 2020):

Test: Toxicity liver stage against HepG2, at 10uM
Format: cell-based
Design: test concentration 10 uM, cell line HepG2-A16-CD81EGFP
Conditions: human, HepG2-A16-CD81EGFP cells; read-out: INHIBITION
How it was run: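 Uninfected HepG2-A16-CD81EGFP cells, 3 × 10^3 per well, 1536-well, plated on prespotted compound at 10 μM final, parasite-free screening media added to match infected plates; puromycin 10 μM positive, DMSO 0.5% negative; run in parallel with 48 h PbLuc assay at 37 °C, 5% CO2; viability by CellTiter-Glo luminescence, normalized to controls.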

Compound	cytotoxicity at 10 µM [%]
Cc1cc(N2CCC(O)CC2)nc(C)n1	-74.7
CN(CCC(O)c1ccccc1)Cc1ccccc1C#N (configuration not stated)	6.87
COc1ccc(CN2CC(O)CN(C(=O)C3CCC3)CC2=O)cc1 (configuration not stated)	-12.8
CC(C)Cc1cc(C(=O)O)nc2[nH]c(=O)[nH]c(=O)c12	-0.508
COCCNC(=O)Cc1cnc(-n2cccc2)s1	-3.35
CCS(=O)(=O)N1CC(c2nc(-c3ccncc3)no2)C1	-5.86
COCC(=O)NCC(Cc1cccc(F)c1)n1cccc1 (configuration not stated)	2.55
O=C(CN1C(=O)CCC1=O)NCCc1nc(C2CC2)cc(C(F)(F)F)n1	-2.02
O=c1ccc2c([nH]1)CCN(S(=O)(=O)c1ccc3c(c1)CCCC3)C2	-4.63
Cc1cc(C(O)CCNC(=O)COc2ccccc2C)c(C)o1 (configuration not stated)	2.86
COCCN1CCCC12CCCN(c1nncs1)C2 (configuration not stated)	9.79
O=S(=O)(C1CC1)N1CCn2c(Cn3cccn3)cnc2C1	12.4
CCCS(=O)(=O)N1CCC2(CCCN(c3ncc(F)cn3)C2)C1 (configuration not stated)	13.4
Fc1cccc(N2CCOC3(CCCN(c4cnccn4)C3)C2)c1 (configuration not stated)	5.89
CC(C)CNC(=O)N1C[C@H]2CC[C@@]3(N=C(c4ccccc4)NC3=O)[C@H]2C1	-5.82
Cn1cc(CN2CCC3(CC2)CCN(Cc2ccccn2)CC3)cn1	9.84
Cc1ccc(-c2csc(N)c2C#N)c(C)c1	10.5
O=C(NCCN1CCC(c2cccs2)CC1)c1ccccc1C(F)(F)F	-20.2
CN(C)C(=O)CO[C@@H]1CC[C@H]2[C@H]1OCCN2C(=O)C1CCOCC1	-7.56
COc1ccc(CCC(=O)N(C)Cc2c(C)nn(C)c2C)cc1	-0.734
CC1(c2ncc(CN3CCSCC3)cn2)CCCCO1 (configuration not stated)	2.12

Compound	cytotoxicity at 10 µM [%]
CN(C)C(=O)C1(c2cnccn2)CCCN1C(=O)Cc1ccsc1 (configuration not stated)	-1.84
CC(C)Nc1cccc(CC2CCN(S(C)(=O)=O)CC2)n1	-22.3
CNc1cc(C2CN(Cc3csc(C)n3)CCO2)nc(C)n1 (configuration not stated)	-1.6
Cc1nccc(C2CCCCN2Cc2ccc(F)cc2)n1 (configuration not stated)	-6.06
CC(C)NC(=O)C1(Cc2ccccc2-c2cccs2)CCNC1 (configuration not stated)	-42
COc1cccc(CN2CC[C@H](NC(C)=O)[C@@H](O)CC2)c1F	-8.63
O=C(c1ccncc1)N1CCCC1c1nc(O)cc(-c2ccccn2)n1 (configuration not stated)	-9.08
COc1ncc(CN2CCOC(C)(C(=O)N3CCOCC3)C2)cn1 (configuration not stated)	-9.49
CNc1cccc(C2CCCN(C(=O)c3coc(C)n3)C2)n1 (configuration not stated)	-11.7
Cc1ccn(CCC(=O)N2CCCC(Cc3cccnc3)C2)n1 (configuration not stated)	-4.47
C[C@]1(O)CN(CC(=O)N2CCCC2)CC[C@@H]1Oc1cccc(F)c1	-19.1
CNC(=O)C1(CCCc2cccnc2)CCCCN1 (configuration not stated)	2.34
Cc1ccc(-n2cnc(Cl)c2CO)cc1	-0.303
O=C(NCCNCc1cccc2c1OCCCO2)C1CCCC1	8.08
Cc1ccc(N2CCCC(N(C)Cc3nc(C)c(C)o3)C2)nn1 (configuration not stated)	3.15
COCCN(Cc1cccc(C#N)c1)Cc1nc(C)no1	1.18
CC(C)(C)c1noc(CNc2ccccc2N2CCC(O)CC2)n1	0.965
O=C(Nc1ccc(Cn2cccn2)cc1)N1CCC2(CC1)OCCO2	6.09
CNC(=O)CN(C(=O)c1ccc(SC)o1)c1cccc(F)c1	10.3
Cc1cc(NC(=O)C(c2cccc(F)c2)N2CCOCC2)ccn1 (configuration not stated)	0.278
Nc1nccc(-c2c[nH]nc2C2CCCCC2)n1	36.5

Compound	cytotoxicity at 10 µM [%]
CCC(C)N(Cc1cnc(NCC(=O)O)nc1)Cc1ccsc1 (configuration not stated)	0.866
Cc1nc2c(c(N3CCCOCC3)n1)CCN(c1nccs1)CC2	3.08
CCOc1ccccc1C(C(=O)O)N(C)CC1CCOCC1 (configuration not stated)	-4.36
CSCC(=O)N1CCCC(CO)(CC2CC2)C1 (configuration not stated)	4.38
CCOc1cc2c(cc1CN1CCC3(CCCNC3=O)C1)CCC2 (configuration not stated)	14.9
Cc1nnc(N2CCN(C)C3(CCC(=O)N(CCO)CC3)C2)s1 (configuration not stated)	-9.2
OCC1COCCN(Cc2cc(C3CCCCC3)no2)C1 (configuration not stated)	6.44
CSCCc1n[nH]c2c1CN(S(=O)(=O)c1c(C)nn(C)c1C)CC2	7.66
CCOC(=O)C1(Cc2cccc(OC)c2)CCCN(Cc2ncc[nH]2)C1 (configuration not stated)	3.86
Cc1ccccc1CSc1nc(N)cc(N2CCCC(C(N)=O)C2)n1 (configuration not stated)	-2.32
CC(C)Cc1nc(CCn2cncn2)n(-c2ccc3c(c2)OCCO3)n1	12.5
CCc1n[nH]c(C(=O)N2CCC3(CCCN(CCOC)C3=O)C2)c1C (configuration not stated)	6.38
COCC1(CNc2cc(C(C)C)nc(N)n2)CC1	29.4
COc1ccc(CN2CCCn3cncc3C2)cc1Cn1cncn1	5.63
CCc1ccc(CN(C)c2cc(COC)nc3ccnn23)cc1	3.52
CC(C)c1cc(CN2CCC(N)CC2)on1	-10.7
Cc1nc2cc(=O)[nH]n2c(C)c1CC(=O)NCc1ccc(C#N)cc1	-3.34
c1cnn(CC2CCCN2Cc2ccc(-n3cccn3)cc2)c1 (configuration not stated)	-4.8
CC(C)c1nc(CN2CCCC2CN2CCCC2)cs1 (configuration not stated)	6.72
Cc1ccc(CC(=O)N2CCc3nnc(N(C)C)cc3C2)cn1	-8.16
Cc1nccn1C1CCCN(C(=O)c2cc3ccccc3[nH]2)C1 (configuration not stated)	-12.2

Compound	cytotoxicity at 10 µM [%]
CC(C)c1nnc2n1CCN(C(=O)c1cccc(C(F)(F)F)c1)C2	4.09
CC(C)c1nc(C2CCCN(Cc3nnc(C4CC4)o3)C2)no1 (configuration not stated)	5.65
O=C(CN1CCOC(Cn2cccn2)C1)Nc1nncs1 (configuration not stated)	4.79
CN(C)[C@@H]1CN(Cc2ccc(O)cc2)C[C@H]1c1cn(C)c2ccccc12	2.39
CCC(C)[C@H](N)c1nnc(SCC(=O)Nc2ccc(Br)cc2)o1 (some centres not stated)	-3.48
COc1ncc(CN2C[C@@H]3CC[C@@](O)(c4ccc(C)cn4)[C@@H]3C2)cn1	-10.3
CCn1cncc1CN(Cc1ccc(OC)cc1OC)CC1CCCO1 (configuration not stated)	-18
Cn1cc(CN2CCO[C@@H]3CN(C4CCCC4)C[C@@H]3C2)cn1	-4.8
CNC(=O)CN1CC[C@H]2CN(C(=O)c3cc[nH]n3)C[C@H]2C1	0.53
CCN1CCC2(CC1)CC(NC(=O)c1csnn1)c1ccccc1O2 (configuration not stated)	-116
COc1ccccc1OCCc1cc(C2CCNC2)n[nH]1 (configuration not stated)	-17.1
Cc1cncc(C(=O)N2CCC3(CCCN(c4nncs4)C3)C2)c1 (configuration not stated)	-99.4
c1csc(CN2CCO[C@H]3[C@H](OCC4CCCC4)CC[C@@H]32)n1	6.09
c1csc(NCc2n[nH]c3c2CCN(CC2CC2)C3)n1	-0.733
CNC(=O)NCC1CCC2(CCN(C(=O)c3cccnc3)CC2)CO1 (configuration not stated)	-94.9
CCOCc1cnc2n1CCN(Cc1nc(C)cs1)C2C (configuration not stated)	10.2
O=C([C@H]1C[C@H]2CN(c3ncc(F)cn3)C[C@@H]1O2)N1CCCC1	-115
CC(C)=CCN1C[C@@H]2CC[C@H]1CN(C(=O)CCc1nnc(C)[nH]1)C2	-6.57
Cc1cnccc1CN1Cc2ccccc2OC2(CCC(CO)CC2)C1 (configuration not stated)	-8.83
